This is an account of results in ChEMBL document CHEMBL1649083, “Discovery of novel inhibitors of the NorA multidrug transporter of Staphylococcus aureus” (2011).

The target of the experiment is T1, Quinolone resistance protein NorA (Staphylococcus aureus) (UniProt P0A0J7).
T1 sequence (whole entry): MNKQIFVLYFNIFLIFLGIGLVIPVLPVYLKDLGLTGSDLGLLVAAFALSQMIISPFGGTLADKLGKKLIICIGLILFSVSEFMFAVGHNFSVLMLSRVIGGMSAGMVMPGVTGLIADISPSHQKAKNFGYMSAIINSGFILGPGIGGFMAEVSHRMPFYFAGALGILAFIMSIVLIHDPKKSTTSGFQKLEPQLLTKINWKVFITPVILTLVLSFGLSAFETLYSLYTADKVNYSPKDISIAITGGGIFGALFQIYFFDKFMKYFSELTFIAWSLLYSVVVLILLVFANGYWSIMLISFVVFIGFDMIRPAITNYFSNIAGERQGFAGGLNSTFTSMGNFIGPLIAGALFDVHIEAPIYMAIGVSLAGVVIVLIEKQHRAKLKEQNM
The experiment in a line: Inhibition of NorA in Staphylococcus aureus 1199B assessed as reduction in ethidium bromide efflux at 50 uM by fluorimetry after 5 mins. In outline: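 S. aureus SA-1199B (NorA overexpressing via promoter up-mutation; GrlA A116E), EtBr-loaded cells. EtBr loss measured fluorometrically over a 5 min time course, in duplicate, as mean total efflux. Percent reduction calculated versus efflux without compound. Test compound at 50 μM; increasing concentrations were also run for dose-response profiles.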

A word on the inhibition: it is how much of the control response was suppressed.

On to `COc1ccc(OC[C@H]2CN(C)CC[C@@H]2c2ccccc2)cc1`, for which the inhibition worked out at 47%. For `CCOC(=O)c1cn(C2CC2)c2c(C)c(N3CCC4=C(C3)/C(=N/OC)CCS4)c(N)cc2c1=O` the value was 54.4%; for `CCN(CC)CCOc1ccc(-c2cc(=O)c3ccccc3n2C)cc1`, 1.7%; for `CCOC(=O)c1cn(C2CC2)c2c(C)c(N3CCC4=C(C3)/C(=N/O)C(C)CS4)c(N)cc2c1=O` (stereo not drawn), 90%.

In the case of `Cn1c(-c2ccc(OCCN3CCOCC3)cc2)cc(=O)c2ccccc21`, the inhibition is 0%. As to `N#Cc1c(C(F)(F)F)cc(Cc2ccccc2)nc1SCc1ccc(C(=O)O)cc1`, the inhibition stood at 41.8%. As for `N#Cc1c(SCc2ccc(C(=O)O)cc2)nc2c(c1C(F)(F)F)CCCCC2`, the inhibition was 67.1%. As for `COc1ccccc1C1=Nc2ccccc2SC1`, the inhibition turned out to be 0%. In the case of `CCc1c(O)nc(SCC(=O)Nc2nc3ccccc3s2)[nH]c1=O`, the inhibition was 19.1%. For `Fc1ccc([C@@H]2CCNC[C@H]2COc2ccc3c(c2)OCO3)cc1` the value was 73%. For `CCOc1cc(C2C(C#N)=C(N)Oc3[nH]nc(C)c32)ccc1OCc1cccc(F)c1` (single isomer, unassigned) the value was 4.9%. For `CCOC(=O)c1cn(C2CC2)c2c(C)c(N3CCC4=C(C3)C(O)CCS4)c(N)cc2c1=O` (stereo not drawn), the inhibition turned out to be 47.3%. In the case of `CCCOc1ccc(-c2cc(=O)c3cc(OC)c(OC)cc3n2C)cc1`, the inhibition worked out at 0%. Then `CN(C)CCCN1c2ccccc2Sc2ccc(Cl)cc21`, with 76%.

`CC(C)Oc1ccc(-c2cc(=O)c3ccccc3n2C)cc1`: the inhibition is 10.3%. In the case of `COc1ccc(-c2cc(=O)c3ccccc3n2C)cc1`, the inhibition came to 0%.

As for `Cc1ccc(S(=O)(=O)Nc2ccc3c(c2)nc(C)n3Cc2ccccc2)cc1`, the inhibition turned out to be 30.6%. For `CCOC(=O)c1cn(C2CC2)c2cc(N3CCNCC3)c(F)cc2c1=O` the value was 20.8%. As for `COc1cc2c(=O)cc(-c3ccc(O)cc3)n(C)c2cc1OC`, the inhibition came out at 0%. Then `Cc1sc([C@@H]2C(C#N)=C(N)OC3=C2C(=O)CC(C)(C)C3)cc1COc1ccc(Br)cc1`, with 0%; and `CCCOc1ccc(C2=CSc3ccccc3N2C)cc1`, with 0%. With `CCOC(=O)c1cn(C2CC2)c2cc(N3CCC4=C(C3)C(=O)C(C)CS4)c(N)cc2c1=O` (stereo not drawn), the inhibition turned out to be 63.5%. For `Cn1c(-c2ccc(O)cc2)cc(=O)c2cc(O)c(O)cc21` the value was 0%. Then `CCOC(=O)c1cn(C2CC2)c2c(C)c(N3CCC4=C(C3)/C(=N/O)CCS4)c(N)cc2c1=O`, with 36.2%. Then `NS(=O)(=O)c1ccc(NC2=NC(=O)C(CC(=O)O)S2)cc1` (stereo not drawn), with 0%. Regarding `OCCN1CCN(CC/C=C2/c3ccccc3Sc3ccc(C(F)(F)F)cc32)CC1`, the inhibition was 82%. Then `CSc1ccc2c(c1)N(CCC1CCCCN1C)c1ccccc1S2` (stereo not drawn), with greater than 88%. As for `CCOC(=O)c1cn(C2CC2)c2cc(N3CCC4=C(C3)C(O)CCS4)c(N)cc2c1=O` (stereo not drawn), the inhibition was 26.3%. For `CN1C(=O)S/C(=C/c2ccc(-c3cc(C(=O)O)ccc3Cl)o2)C1=O` the value was 20.9%. For `OCCN1CCN(CC/C=C2\c3ccccc3Sc3ccc(C(F)(F)F)cc32)CC1` the value was 72%; for `CCOc1ccc(-c2cc(=O)c3ccccc3n2C)cc1`, 10.8%. Then `Cc1ccc(S(=O)(=O)Nc2ccc3c(c2)ncn3-c2ccccc2)cc1`, with 0%.

With `CCCOc1ccc(-c2cc(=O)c3ccccc3n2CCN2CCCCC2)cc1`, the inhibition is 75.1%. For `CCOC(=O)CCCSc1nc2c(c(C(F)(F)F)c1C#N)CC(C)CC2` (stereo not drawn) the value was 48.6%; for `CC(C)N1C(=O)S/C(=C/c2cc(Br)ccc2OCc2ccc(C(=O)O)cc2)C1=O`, 3.1%.

With `Cc1cc(C)cc(/N=C2\S/C(=C\c3ccc(C(=O)O)cc3)C(=O)N2c2cc(C)cc(C)c2)c1`, the inhibition amounted to 55%. Then `CCCOc1ccc(-c2cc(OCCN3CCCCC3)c3ccccc3n2)cc1`, with 88.5%. For `COc1cc(/C=C2\S/C(=N\c3ccccc3)N(c3ccccc3)C2=O)cc(Cl)c1OCC(N)=O` the value was 18.3%; for `Cc1c(NS(=O)(=O)c2ccc(F)cc2)c(=O)n(-c2ccccc2)n1C`, 3.2%. For `CN1CC[C@H](c2ccc(F)cc2)[C@@H](COc2ccc3c(c2)OCO3)C1` the value was 85%; for `CCOC(=O)Nc1ccc2c(c1)N(C(=O)CCN1CCN(CCO)CC1)c1ccccc1CC2`, 0%; for `CCCOc1ccc(-c2cc(=O)c3ccccc3s2)cc1`, 6.3%. Regarding `N#Cc1c(-c2ccc(F)cc2)cc(-c2ccccc2)nc1SCC(=O)N1CCC[C@@H]1C(=O)O`, the inhibition was determined as 36.3%. Take `Cc1ccc(N2CCN(C3=Nc4cc(Cl)ccc4Oc4ccccc43)CC2)cc1`: the inhibition amounted to 35.1%. Then `N#Cc1c(SCc2ccc(Cl)nc2)nc2c(c1C(F)(F)F)CCCC2`, with 41.3%. For `COc1ccc(OC[C@@H]2CN(C)CC[C@H]2c2ccccc2)cc1` (relative stereo) the value was 50%; for `COc1ccc(/C=C/C(=O)NCCc2c[nH]c3ccccc23)cc1OC`, 84%. In the case of `OCCN1CCN(CCCN2c3ccccc3Sc3ccc(C(F)(F)F)cc32)CC1`, the inhibition stood at 75%. For `CN(C)CCOc1ccc(-c2cc(=O)c3ccccc3n2C)cc1` the value was 4.4%. Then `CCOC(=O)C1SC(NC(=S)NC(=O)c2ccccc2)=NC1C` (stereo not drawn), with 23.2%; and `CCOC(=O)c1cn(C2CC2)c2cc(N3CCC4=C(C3)/C(=N/OC)C(C)CS4)c(N)cc2c1=O` (stereo not drawn), with 19.7%. As to `CCCOc1ccc(-c2cc(=O)c3ccccc3n2C)cc1`, the inhibition came to 3.9%.

Take `Cc1ccc(N(CC(=O)Nc2ccc(C(N)=O)cc2)S(=O)(=O)c2ccccc2)cc1C`: the inhibition was found to be 0.6%. Then `O=C(O)c1ccc(N2C(=O)C[C@@H](S/C(=N\c3ccccc3)Nc3ccccc3)C2=O)cc1`, with 0%; and `Cc1ccc(S(=O)(=O)Nc2ccc3[nH]c(-c4ccco4)nc3c2)cc1`, with 67.5%. Then `CCOC(=O)c1cn(C2CC2)c2c(C)c(N3CCC4=C(C3)C(=O)CCS4)c(N)cc2c1=O`, with 36.8%; and `COc1cccc(CNC(C)C(O)c2ccccc2)c1` (stereo not drawn), with 2.8%; and `CCOC(=O)c1cn(C2CC2)c2cc(N3CCC4=C(C3)/C(=N/OC)C(C)CS4)c(F)cc2c1=O` (stereo not drawn), with 86.9%. Take `C[C@H](O)c1cccc(NC(=O)CC(c2ccccc2)c2ccccc2)c1`: the inhibition was determined as 31.4%.

Regarding `CCOC(=O)c1cn(C2CC2)c2cc(N3CCC4=C(C3)C(=O)CCS4)c(N)cc2c1=O`, the inhibition amounted to 35.7%. Take `CCCCOc1ccc([C@H]2C(C#N)=C(N)Oc3cc(N(CC)CC)ccc32)cc1`: the inhibition turned out to be 20.5%. Regarding `CCOC(=O)CCSc1nc2c(c(C(F)(F)F)c1C#N)CC(C(C)(C)C)CC2` (stereo not drawn), the inhibition turned out to be 25.2%.

As for `Fc1ccc(C2=Nc3ccccc3SC2)cc1`, the inhibition came to 0%.

For the compound `CCCOc1ccc(-c2cc(OCCN(CC)CC)c3ccccc3n2)cc1`, the inhibition is 93.4%. For `Cc1ccc([C@H]2C(C#N)=C(N)Oc3cc(C)oc(=O)c32)o1` the value was 0%; for `CCC(C)N1C(=O)S/C(=C\c2ccc(N3CCCC3)o2)C1=O` (stereo not drawn), 0%. Then `COc1cc(/C=C2\S/C(=N\c3ccccc3)N([C@@H]3CCCC[C@@H]3C)C2=O)ccc1OCC(=O)O`, with 32.6%. For `CCCOc1ccc(-c2cc(=O)c3ccccc3o2)cc1` the value was 32.4%; for `COc1ccccc1CNCc1cccc(C(F)(F)F)c1`, 30%; for `CCOC(=O)c1cn(C2CC2)c2cc(N3CCC4=C(C3)/C(=N/O)C(C)CS4)c(N)cc2c1=O` (stereo not drawn), 91.2%. For the compound `O=C1NC(=O)/C(=C/c2ccc(-c3cc(C(=O)O)ccc3Cl)o2)S1`, the inhibition amounted to 15.5%. As for `CCOC(=O)c1cn(C2CC2)c2c(C)c(N3CCC4=C(C3)/C(=N/OC)C(C)CS4)c(N)cc2c1=O` (stereo not drawn), the inhibition amounted to 21.4%. For `Cc1ccc(-n2c(SCc3ccc(C(=O)O)cc3)nnc2-c2ccc(Cl)cc2)cc1` the value was 1.3%. For `COc1cc(/C=C2/SC(Nc3ccccc3F)=NC2=O)ccc1OCC(=O)O` the value was 11.9%; for `CCOC(=O)c1cn(C2CC2)c2c(C)c(N3CCC4=C(C3)C(=O)C(C)CS4)c(N)cc2c1=O` (stereo not drawn), 50.5%. Then `CCN(CC)CCOc1cc(-c2ccc(OCCN3CCCCC3)cc2)nc2ccccc12`, with 65.6%; and `COCCN1C(=O)/C(=C/c2ccc(O[C@@H](C)C(=O)O)c(OC)c2)S/C1=N\c1ccccc1`, with 10.6%. As to `O=C(CSc1nnc(CNc2ccc(F)cc2)o1)N1c2ccccc2Sc2ccccc21`, the inhibition was found to be 11.5%. In the case of `CCC(C)N1C(=O)S/C(=C/c2ccc(C(=O)O)cc2)C1=O` (stereo not drawn), the inhibition turned out to be 0%.

For the compound `C=CCOc1c(I)cc(/C=C2\C(=O)N(c3ccc(C(=O)O)cc3)N=C2c2ccccc2)cc1OC`, the inhibition amounted to 3.8%.

In the case of `CCC(C)N1C(=O)S/C(=C\c2ccc(-c3cc(C(=O)O)ccc3Cl)o2)C1=O` (stereo not drawn), the inhibition was determined as 74.7%.

Regarding `Cn1c(-c2ccc(O)cc2)cc(=O)c2ccccc21`, the inhibition worked out at 0%. For `CCOC(=O)c1cn(C2CC2)c2cc(N3CCC4=C(C3)/C(=N/O)C(C)CS4)c(F)cc2c1=O` (stereo not drawn) the value was 22.5%.
